Several values for one entry are separate records, joined by “and”; a condition that tells them apart may be missing. Identical values can stand only once.
Columns and labels:
human recombinant CYP1A1 = target: T1, human recombinant CYP1A1 (Homo sapiens, UniProt P04798); assay: Kinetics of elemicin 1′-hydroxylation by recombinant CYP1A1; assay type: in vitro ADME
T1 sequence (P04798 1-512): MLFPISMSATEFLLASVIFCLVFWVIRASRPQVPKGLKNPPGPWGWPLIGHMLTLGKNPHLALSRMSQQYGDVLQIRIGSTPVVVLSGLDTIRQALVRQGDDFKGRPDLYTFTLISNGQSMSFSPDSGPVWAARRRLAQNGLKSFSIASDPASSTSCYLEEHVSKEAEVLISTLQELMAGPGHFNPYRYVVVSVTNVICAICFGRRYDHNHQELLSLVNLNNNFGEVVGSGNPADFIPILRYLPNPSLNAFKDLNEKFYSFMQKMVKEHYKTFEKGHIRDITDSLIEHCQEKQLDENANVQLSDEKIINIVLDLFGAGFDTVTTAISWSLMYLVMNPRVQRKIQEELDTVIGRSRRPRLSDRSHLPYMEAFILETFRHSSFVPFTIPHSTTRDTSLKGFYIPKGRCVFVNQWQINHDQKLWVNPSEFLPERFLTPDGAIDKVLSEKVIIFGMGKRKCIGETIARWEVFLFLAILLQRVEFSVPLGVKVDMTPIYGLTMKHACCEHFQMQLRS

[1] = test system: stearoyl-CoA desaturase 1 (SCD1); assay: Hepatic Scd1 mRNA; assay type: in vivo, mouse; settings: for mRNA levels of Scd1 in liver: qPCR, vs control mice
Summary of the method: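 C57BL/6J mice (n = 6; n = 4 in SCD1-inhibitor study) gavaged with test compound 100 mg/kg every 24 h ×3, vehicle 0.5% CMC-Na. Where used, SCD1 inhibitor (DMSO/Tween 80/saline 1:2:97) was given i.p. twice daily, 10 mg/kg/day, starting before first dose. Liver flash-frozen. Western: RIPA/PMSF lysate, 10 μg protein, 10% SDS-PAGE, PVDF, ECL detection. mRNA by qRT-PCR.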

C57BL/6J mice [2] = assay: Experiment 1: toxicity of elemicin in mice, 3 weeks; assay type: in vivo, mouse
C57BL/6J mice [3] = assay: Experiment 6: elemicin versus 1′-hydroxyelemicin toxicity at the same dose; assay type: in vivo, mouse
human recombinant CYP2A6 = target: T2, human recombinant CYP2A6 (Homo sapiens, UniProt P11509); assay: Kinetics of elemicin 1′-hydroxylation by recombinant CYP2A6; assay type: in vitro ADME
T2 sequence (P11509 1-494): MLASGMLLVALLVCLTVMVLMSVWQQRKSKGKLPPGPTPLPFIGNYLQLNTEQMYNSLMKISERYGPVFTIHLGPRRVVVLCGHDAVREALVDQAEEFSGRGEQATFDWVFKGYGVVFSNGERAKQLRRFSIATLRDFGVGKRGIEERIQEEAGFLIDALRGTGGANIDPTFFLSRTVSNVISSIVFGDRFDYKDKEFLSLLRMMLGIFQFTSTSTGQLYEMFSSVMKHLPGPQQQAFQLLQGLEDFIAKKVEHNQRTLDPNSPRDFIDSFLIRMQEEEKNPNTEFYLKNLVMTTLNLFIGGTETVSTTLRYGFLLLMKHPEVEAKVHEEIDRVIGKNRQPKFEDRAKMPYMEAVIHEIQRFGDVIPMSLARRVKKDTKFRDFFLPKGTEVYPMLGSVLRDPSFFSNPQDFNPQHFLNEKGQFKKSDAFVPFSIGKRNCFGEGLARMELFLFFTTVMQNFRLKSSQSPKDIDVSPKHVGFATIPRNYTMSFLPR

[4] = test system: CYPs in pooled mouse liver microsomes (MLMs); assay: Chemical inhibition of 1′-hydroxyelemicin formation in liver microsomes; assay type: in vitro ADME; settings: 50 μM elemicin, MLMs 0.5 mg/mL, 40 min
C57BL/6J mice [5] = assay: Experiment 4: SCD1 suppression by A939572 with 1′-hydroxyelemicin in mice; assay type: in vivo, mouse; settings: A939572 10 mg/kg/day i.p. + 100 mg/kg 1′-hydroxyelemicin
[6] = mouse, in vivo, 100 mg/kg
C57BL/6J mice [7] = assay: Experiment 5: alpha-naphthoflavone with elemicin in mice; assay type: in vivo, mouse; settings: alpha-naphthoflavone 80 mg/kg/day i.p. + elemicin 500 mg/kg oral for 7 days
C57BL/6J mice [8] = assay: Experiment 3: high-oleic acid diet with 1′-hydroxyelemicin in mice; assay type: in vivo, mouse; settings: high-oleic acid diet + 100 mg/kg 1′-hydroxyelemicin 3 days
[9] = substrate: C=CCc1cc(OC)c(OC)c(OC)c1; assay: Kinetics of elemicin 1′-hydroxylation by recombinant CYP1A2; assay type: in vitro ADME, human; settings: other: 1′-hydroxyelemicin formation from elemicin, mean ± SD
[10] = substrate: C=CCc1cc(OC)c(OC)c(OC)c1; assay: Kinetics of elemicin 1′-hydroxylation by recombinant CYP2C19; assay type: in vitro ADME, human; settings: other: 1′-hydroxyelemicin formation from elemicin, mean ± SD
[11] = substrate: C=CCc1cc(OC)c(OC)c(OC)c1; assay: Kinetics of elemicin 1′-hydroxylation by recombinant CYP2A6; assay type: in vitro ADME, human; settings: other: 1′-hydroxyelemicin formation from elemicin, mean ± SD
[12] = substrate: C=CCc1cc(OC)c(OC)c(OC)c1; assay: Kinetics of elemicin 1′-hydroxylation by recombinant CYP1A1; assay type: in vitro ADME, human; settings: other: 1′-hydroxyelemicin formation from elemicin, mean ± SD
[13] = elemicin 500 mg/kg oral, 3 weeks
[14] = 500 mg/kg oral every 24 h for 3 weeks, vs control group
[15] = 500 mg/kg oral, 3 weeks, vs control group
[16] = 1′-hydroxyelemicin 100 mg/kg oral, 3 days

For `C=CCc1cc(OC)c(OC)c(OC)c1` [elemicin, 3,4,5-trimethoxyallylbenzene], the Vmax (human recombinant CYP1A1) was 1.80 ± 0.045 nmol ● min^−1 nmol ● CYP^−1, the “in vitro catalytic efficiency” value (human recombinant CYP1A1; Vmax/Km × 1000 μL) was 140.062 μL min^−1 nmol P450^−1 and the “SCD1 protein in liver (Western blot)” value [1, 13] was “decreased”. For the same molecule, the “mRNA levels of Scd1 in liver” value [1, 13] was “clearly decreased”, the “histopathological analysis of hepatic tissue” value (C57BL/6J mice [2]; 500 mg/kg oral every 24 h for 3 weeks, H&E) was “cytoplasmic pale staining, hepatocyte swelling and the cytoplasm seemed abnormal around the central vein” and the “TG levels in liver” value (C57BL/6J mice [2]; [14]) was “significantly elevated”. For the same molecule, the “TG levels in plasma” value (C57BL/6J mice [2]; [14]) was “significantly elevated”, the “liver weights (hepatic index)” value (C57BL/6J mice [2]; [14]) was “increased” and the “serum ALT” value (C57BL/6J mice [2]; [14]) was “no significant changes”. For the same molecule, the “total plasma GSH and GSSG” value (C57BL/6J mice [2]; [14]) was “reduced”, the “ratios of 18:1-LPC to 18:0-LPC and 16:1-LPC to 16:0-LPC in plasma” value (C57BL/6J mice [2]; [15]) was “dramatically reduced” and the “saturated LPC (18:0-LPC) in plasma” value (C57BL/6J mice [2]; [15]) was “significantly increased”. The “unsaturated LPCs (18:1-, 18:2-, 16:1-, 20:4-LPC) in plasma” value (C57BL/6J mice [2]; [15]) was “obviously reduced”, the hepatomegaly (C57BL/6J mice [3]; 100 mg/kg for 3 days, mice) was “did not result in hepatomegaly” and the Vmax (human recombinant CYP2A6; 1′-hydroxyelemicin formation from elemicin, mean ± SD) was 0.524 ± 0.110 nmol min^−1 nmol P450^−1. The “in vitro catalytic efficiency” value (human recombinant CYP2A6; Vmax/Km × 1000 μL) was 0.520 μL min^−1 nmol P450^−1.

With `CC(=O)N1CCN(c2ccc(OCC3COC(Cn4ccnc4)(c4ccc(Cl)cc4Cl)O3)cc2)CC1` (stereo not shown) [ketoconazole] the “inhibitory effect against 1′-hydroxyelemicin generation” value ([4]; inhibitor 10 μM (CYP3A4)) was “relative higher inhibitory effects”.

In the case of `CNC(=O)c1cccc(NC(=O)N2CCC(Oc3ccccc3Cl)CC2)c1` [A939572], the “SCD1 expression in liver (Western blot)” value ([1]; A939572 10 mg/kg/day i.p. + 100 mg/kg 1′-hydroxyelemicin, A + E′ group) is reported as “significantly decreased”, the “levels of monounsaturated-LPCs in plasma” value (C57BL/6J mice [5]; A + E′ group) is reported as “further decreased” and the “TG levels in plasma” value (C57BL/6J mice [5]; A + E′ vs E′ group) is reported as “markedly elevated”. For the same molecule, the “ratio of unsaturated-LPCs to saturated-LPCs” value (C57BL/6J mice [5]; A + E′ vs E′ group) was “significantly reduced”.

With `C=CC(O)c1cc(OC)c(OC)c(OC)c1` (stereo not shown) [1′-hydroxyelemicin] the “SCD1 protein in liver (Western blot)” value [1, 16] was “decreased”, the “mRNA levels of Scd1 in liver” value [1, 16] was “clearly decreased” and the “GSH adduct in urine” value [6] was “observed in the urine”. The “liver index compared with the same dose of elemicin” value (C57BL/6J mice [3]; mouse, in vivo) was “higher”.

In the case of `O=c1cc(-c2ccccc2)oc2c1ccc1ccccc12` [α-naphthoflavone], the “inhibitory effect against 1′-hydroxyelemicin generation” value ([4]; inhibitor 1 μM (CYP1A1/2)) is reported as “relative higher inhibitory effects” and the elemicin-induced hepatomegaly (C57BL/6J mice [7]) is reported as “significantly alleviate”.

For `CCCCCCCC/C=C\CCCCCCCC(=O)O` [oleic acid], the “16:1-LPC, 18:1-LPC and 18:2-LPC levels in plasma” value (C57BL/6J mice [8]) was “ameliorated the decrease”, the “ratios of 18:1-LPC to 18:0-LPC and 16:1-LPC to 16:0-LPC in plasma” value (C57BL/6J mice [8]) was “increased to normal level” and the “hepatic TG content” value (C57BL/6J mice [8]; vs control mice) was “still higher than that of control mice”. The liver size (C57BL/6J mice [8]; vs control mice) was “still higher than that of control mice”.

B1: human recombinant CYP1A2 (Homo sapiens) (protein)
chain: MALSQSVPFSATELLLASAIFCLVFWVLKGLRPRVPKGLKSPPEPWGWPLLGHVLTLGKNPHLALSRMSQRYGDVLQIRIGSTPVLVLSRLDTIRQALVRQGDDFKGRPDLYTSTLITDGQSLTFSTDSGPVWAARRRLAQNALNTFSIASDPASSSSCYLEEHVSKEAKALISRLQELMAGPGHFDPYNQVVVSVANVIGAMCFGQHFPESSDEMLSLVKNTHEFVETASSGNPLDFFPILRYLPNPALQRFKAFNQRFLWFLQKTVQEHYQDFDKNSVRDITGALFKHSKKGPRASGNLIPQEKIVNLVNDIFGAGFDTVTTAISWSLMYLVTKPEIQRKIQKELDTVIGRERRPRLSDRPQLPYLEAFILETFRHSSFLPFTIPHSTTRDTTLNGFYIPKKCCVFVNQWQVNHDPELWEDPSEFRPERFLTADGTAINKPLSEKMMLFGMGKRRCIGEVLAKWEIFLFLAILLQQLEFSVPPGVKVDLTPIYGLTMKHARCEHVQARLRFSIN
With B1 the Km [9] was 15.850 ± 3.067 µM, the kcat [9] was 0.0067 ± 0.00035 s⁻¹ and the kcat/Km [9] was 423 M⁻¹ s⁻¹.

B2: human recombinant CYP2C19 (Homo sapiens) (protein)
chain: MDPFVVLVLCLSCLLLLSIWRQSSGRGKLPPGPTPLPVIGNILQIDIKDVSKSLTNLSKIYGPVFTLYFGLERMVVLHGYEVVKEALIDLGEEFSGRGHFPLAERANRGFGIVFSNGKRWKEIRRFSLMTLRNFGMGKRSIEDRVQEEARCLVEELRKTKASPCDPTFILGCAPCNVICSIIFQKRFDYKDQQFLNLMEKLNENIRIVSTPWIQICNNFPTIIDYFPGTHNKLLKNLAFMESDILEKVKEHQESMDINNPRDFIDCFLIKMEKEKQNQQSEFTIENLVITAADLLGAGTETTSTTLRYALLLLLKHPEVTAKVQEEIERVIGRNRSPCMQDRGHMPYTDAVVHEVQRYIDLIPTSLPHAVTCDVKFRNYLIPKGTTILTSLTSVLHDNKEFPNPEMFDPRHFLDEGGNFKKSNYFMPFSAGKRICVGEGLARMELFLFLTFILQNFNLKSLIDPKDLDTTPVVNGFASVPPFYQLCFIPV
B2 showed a Km [10] of 43.430 ± 3.613 µM, a kcat [10] of 0.00792 ± 0.0002 s⁻¹ and a kcat/Km [10] of 182 M⁻¹ s⁻¹.

B3: human recombinant CYP2A6 (Homo sapiens) (protein)
chain: T2 sequence (P11509 1-494)
With B3 the Km [11] was 1007.000 ± 293.000 µM.

B4: human recombinant CYP1A1 (Homo sapiens) (protein)
chain: T1 sequence (P04798 1-512)
For B4, the Km [12] was 12.9 ± 1.26 µM and 12.880 ± 1.265 µM and the kcat/Km [12] was 140 μL min^−1 nmol CYP^−1.

— PMC7397737 (Chemical research in toxicology, 2019)
